From ChEMBL document CHEMBL4765234 (J Med Chem, 2016)
Values after ≈ are worked out from the molar mass of the structure shown. Active and inactive are the calls of the source. The calls are words filed in the database; no cut-off is given here.

Legend:
[1] = Metabolic stability in mouse liver microsomes assessed as compound hydrolysis incubated for 30 mins by LC-MS/MS analysis; assay type: ADME, Microsome; conditions: read-out: Drug degradation
Outline: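 Incubated 30 min with mouse or human liver microsomes. Stability reported as % metabolized.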

[2] = target: T1, Peroxisome proliferator-activated receptor delta (Homo sapiens) (UniProt Q03181); assay: Agonist activity at human Gal4-fused PPARdelta LBD expressed in African green monkey CV1 cells cotransfected with pRL-SV40 plasmid assessed as maximum efficacy measured after 24 hrs by luciferase reporter gene assay relative to control; assay type: cell-based; conditions: CV-1
T1 sequence (whole entry): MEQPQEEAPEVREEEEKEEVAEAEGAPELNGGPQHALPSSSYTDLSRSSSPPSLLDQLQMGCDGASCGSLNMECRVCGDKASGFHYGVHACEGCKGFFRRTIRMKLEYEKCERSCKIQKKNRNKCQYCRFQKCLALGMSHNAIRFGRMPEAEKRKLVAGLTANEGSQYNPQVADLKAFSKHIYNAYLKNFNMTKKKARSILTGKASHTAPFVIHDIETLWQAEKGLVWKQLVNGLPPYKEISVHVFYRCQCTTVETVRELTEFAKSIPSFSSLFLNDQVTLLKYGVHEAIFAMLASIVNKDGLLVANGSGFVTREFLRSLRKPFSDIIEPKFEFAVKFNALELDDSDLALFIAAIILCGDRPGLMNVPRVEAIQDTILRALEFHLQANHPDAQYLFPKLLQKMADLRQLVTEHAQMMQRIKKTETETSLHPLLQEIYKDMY
Outline: (§1)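 CV1 African green monkey kidney cells were cotransfected, in DMEM with 5% charcoal-stripped FBS, with two plasmids: an SV40-driven Gal4 DBD–PPARα or PPARδ LBD hybrid, and a 5×Gal4-element firefly luciferase reporter. Cells were replated at 15000/well for 4 h, then exposed to 0.17 nM–10 μM in half-log steps for 24 h. Luciferase was read, normalized to maximum from 10 μM reference agonist, and fit by a 4-parameter model.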

[3] = Dissociation constant, pKa1 of compound by potentiometric method; assay type: physicochemical
Outline: (§2)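 pKa values measured potentiometrically.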

Mus musculus = assay: Hypoglycemic activity in Balb/c mouse assessed as reduction in blood glucose level at 0.03 to 3 mg/kg, po administered 60 mins prior to glucose challenge and measured at 7 to 60 mins by IPGTT; assay type: functional, organism-based; conditions: dose 0.03-3 mg/kg
[4] = Drug metabolism in rat hepatocytes assessed as glucuronidation by LC-MS/MS analysis; assay type: ADME, cell-based, Hepatocyte
[5] = target: T2, Free fatty acid receptor 1 (Homo sapiens, UniProt O14842); assay: Agonist activity at human recombinant full length GPR40 overexpressed in human HEK293 cells assessed as increase in inositol phosphate accumulation in presence of terbium cryptate-labeled anti IP1/d2-labelled IP1 measured after 120 mins by HTRF assay; assay type: functional, cell-based
T2 sequence (O14842 whole entry): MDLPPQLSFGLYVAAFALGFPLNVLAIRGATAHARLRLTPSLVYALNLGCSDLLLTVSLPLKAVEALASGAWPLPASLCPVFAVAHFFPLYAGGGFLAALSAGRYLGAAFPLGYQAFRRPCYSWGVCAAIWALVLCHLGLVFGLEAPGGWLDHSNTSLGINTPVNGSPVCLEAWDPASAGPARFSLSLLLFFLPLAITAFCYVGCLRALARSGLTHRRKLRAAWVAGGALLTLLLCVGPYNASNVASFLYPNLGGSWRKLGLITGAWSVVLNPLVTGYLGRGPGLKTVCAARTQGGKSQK
Outline: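 HEK293 hGPR40 cells (20K/well) were cultured overnight, washed, and held in IP1 stimulation buffer. IP-1 was measured by competitive HTRF immunoassay with terbium cryptate anti-IP1 mAb and d2-labelled IP1.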

[6] = Solubility of the compound in 0.01 N HCl; assay type: physicochemical
[7] = Protein binding in plasma (unknown origin) by equilibrium dialysis method; assay type: ADME, cell-free; conditions: human, read-out: PPB
Outline: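 Plasma protein binding measured by equilibrium dialysis.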

[8] = Dissociation constant, pKa2 of compound by potentiometric method; assay type: physicochemical; outline: as §2
[9] = target: Free fatty acid receptor 1 (Mus musculus) (UniProt Q76JU9); assay: Agonist activity at GPR40 in mouse MIN6 cells assessed as induction of glucose-mediated insulin secretion incubated for 2 hrs by ELISA; assay type: cell-based
Free fatty acid receptor 1 (Mus musculus), sequence (Q76JU9 whole entry): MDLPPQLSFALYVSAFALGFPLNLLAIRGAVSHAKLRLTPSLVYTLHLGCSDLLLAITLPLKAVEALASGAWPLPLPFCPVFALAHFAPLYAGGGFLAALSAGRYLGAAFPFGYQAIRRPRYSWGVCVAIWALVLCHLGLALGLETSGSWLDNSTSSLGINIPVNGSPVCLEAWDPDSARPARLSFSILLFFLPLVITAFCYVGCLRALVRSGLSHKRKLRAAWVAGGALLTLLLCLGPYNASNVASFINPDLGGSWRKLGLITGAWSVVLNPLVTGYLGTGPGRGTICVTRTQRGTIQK
Outline: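 Glucose-dependent insulin secretion in mouse MIN6 cells or rat islet cells, scored as secretion above the glucose-alone level.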

[10] = target: T3, Peroxisome proliferator-activated receptor gamma (Homo sapiens) (UniProt P37231); assay: Displacement of [3H]-[…] from PPARgamma (unknown origin) expressed in baculovirus infected Sf9 insect cells upto 30 uM measured after 10 hrs by microbeta scintillation counting analysis; conditions: dose microM <=30, time 10.0 hrs
T3 sequence (whole entry): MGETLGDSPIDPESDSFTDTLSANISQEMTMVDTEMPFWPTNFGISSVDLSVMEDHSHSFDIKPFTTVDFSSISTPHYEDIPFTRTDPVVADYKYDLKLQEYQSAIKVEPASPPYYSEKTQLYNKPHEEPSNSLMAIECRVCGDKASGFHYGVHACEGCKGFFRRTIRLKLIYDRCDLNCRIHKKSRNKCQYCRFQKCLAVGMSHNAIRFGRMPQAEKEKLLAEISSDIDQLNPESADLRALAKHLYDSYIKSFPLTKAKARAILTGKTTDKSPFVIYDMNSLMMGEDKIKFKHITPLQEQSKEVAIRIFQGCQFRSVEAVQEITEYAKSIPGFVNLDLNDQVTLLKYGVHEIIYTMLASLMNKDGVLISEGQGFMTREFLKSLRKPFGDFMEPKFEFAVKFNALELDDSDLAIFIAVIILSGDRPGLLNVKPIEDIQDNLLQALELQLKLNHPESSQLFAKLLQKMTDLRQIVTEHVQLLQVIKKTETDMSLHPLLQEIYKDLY
Outline: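 Scintillation proximity assay. Sf9 lysates with baculovirus-expressed PPARα (0.3 μg), PPARδ (0.5 μg) or PPARγ (1.25 μg), each with RXRα, were bound via biotinylated DR2 oligo (0.126 nM) to streptavidin yttrium silicate beads. Buffer was HEPES pH 7.8 with KCl, MgCl2, DTT, CHAPS, 14% glycerol and salmon sperm DNA. A 3H reference agonist ligand was used, with 11 compound concentrations, for 10 h. Nonspecific binding was defined with 10000 nM unlabeled reference. Ki was derived from IC50.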

[11] = target: T2, Free fatty acid receptor 1; assay: Displacement of [3H]-TAK-875 from human recombinant full-length GPR40 expressed in human HEK293 cell membrane incubated for 2 hrs by solid scintillation counting method; assay type: cell membranes; conditions: for Activity: filed as agonist
[12] = target: T4, Peroxisome proliferator-activated receptor delta (Homo sapiens, UniProt Q03181); assay: Agonist activity at human Gal4-fused PPARdelta LBD expressed in African green monkey CV1 cells cotransfected with pRL-SV40 plasmid measured after 24 hrs by luciferase reporter gene assay; assay type: cell-based, CV-1; outline: as §1
T4 sequence (Q03181 whole entry): T1 sequence (whole entry)

[13] = target: Free fatty acid receptor 1 (Rattus norvegicus, UniProt Q8K3T4); assay: Agonist activity at Prolink-tagged rat GPR40 fused with EA-tagged beta-arrestin expressed in human U2OS cells assessed as induction of beta-arrestin recruitment measured after 90 mins by beta-galactosidase based PathHunter assay; assay type: cell-based
Free fatty acid receptor 1 (Rattus norvegicus, UniProt Q8K3T4), sequence (Q8K3T4 whole entry, the tested form may be a part): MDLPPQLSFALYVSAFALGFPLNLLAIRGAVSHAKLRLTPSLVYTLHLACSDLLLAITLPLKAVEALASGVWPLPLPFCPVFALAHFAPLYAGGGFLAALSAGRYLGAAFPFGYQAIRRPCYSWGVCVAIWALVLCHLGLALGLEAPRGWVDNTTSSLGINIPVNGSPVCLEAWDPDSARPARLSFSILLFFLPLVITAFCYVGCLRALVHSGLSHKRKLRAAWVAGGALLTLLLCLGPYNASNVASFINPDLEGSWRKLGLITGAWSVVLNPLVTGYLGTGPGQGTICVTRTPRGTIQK
Outline: (§3)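 PathHunter β-gal complementation. Cells were incubated overnight at 5000/well in medium with 1% heat-inactivated FBS. Compound was added as a 20-point 2-fold series from a top final of 100 μM (1% DMSO) for 90 min at 37 °C, followed by detection reagents and chemiluminescence read after 1 h at rt.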

[14] = target: T2, Free fatty acid receptor 1; assay: Agonist activity at human recombinant full-length Prolink-tagged GPR40 fused with EA-tagged beta-arrestin expressed in human HEK293 cells assessed as induction of beta-arrestin recruitment measured after 90 mins by beta-galactosidase based PathHunter assay; assay type: cell-based; outline: as §3

Structure (SMILES) | metabolised at 0.5 h [1] | Emax [2] | pKa [3] | Activity (Mus musculus) | Drug metabolism [4] | EC50 [5] | solubility [6] | fraction unbound [7] | pKa [8] | Activity ([9]; filed as agonist) | Activity [10] | Activity [11] | EC50 [12] | EC50 [13] | EC50 [14] | Activity [9] | Ki [11]
CC#C[C@@H](CC(=O)O)c1ccc(OCc2ccc(CN3CCC4(C=Cc5ccccc54)CC3)cc2)cc1 [LY2881835] | 79% | 5% | 4.1 | Active | Metabolite_Detected | 1.2 nM | 0.013 mg/mL (≈ 26.4 µM) | < 0.01 | 8.1 | Active | inactive | Dose-dependent effect | > 10000 nM |  |  |  | 
O=C(O)C[C@@H](c1ccc(OCc2ccc3nc(-c4ccccc4)nn3c2)cc1)c1ccon1 |  |  | 1.9 |  |  | 68 nM |  | < 0.01 |  |  | inactive |  |  | 14000 nM | 600 nM | inactive | 79 nM
O=C(O)CCc1ccc(OCc2ccc(CN3CCC4(C=Cc5ccccc54)CC3)cc2)cc1F |  |  | 3.9 |  |  | 39 nM |  | < 0.01 | 7.7 |  | inactive |  |  | 160 nM | 340 nM | inactive | 68 nM
CC#C[C@@H](CC(=O)O)c1ccc(OCc2ccc(CN3CCC4(CC3)CN(C)c3ccccc34)cc2)cc1 |  |  | 4.3 |  |  | 12 nM |  | < 0.01 | 8.3 | Active | inactive |  |  | 5.5 nM | 56 nM |  | 11 nM
CC#C[C@@H](CC(=O)O)c1ccc(OCc2ccc(CN3CCC4(CCc5ccccc54)CC3)s2)cc1 | 98% | 2% | 3.4 | Active | Metabolite_Detected | 6.1 nM | 0.055 mg/mL (≈ 110 µM) | < 0.01 | 7.9 | Active | inactive | Dose-dependent effect | > 10000 nM | 1.7 nM | 7.9 nM |  | 8.2 nM
CC#C[C@@H](CC(=O)O)c1ccc(OCc2ccc(CN3CCC4(CCc5ccccc54)CC3)cc2)cc1 |  |  | 4.6 |  |  | 6.2 nM |  | < 0.01 | 8.6 | Active | inactive |  |  | 1.3 nM | 11 nM |  | 4.6 nM
CC#C[C@@H](CC(=O)O)c1ccc(OCc2ccc(CN3CCCc4cccc(OC)c43)s2)cc1 | 38% | 1% | 3.4 | Active | Metabolite_Detected |  | 0.046 mg/mL (≈ 96.7 µM) | < 0.01 | 6 |  |  | Dose-dependent effect | > 10000 nM | 3 nM | 7 nM |  | 
CC#C[C@@H](CC(=O)O)c1ccc(OCc2ccc(CN3CCC4(C=Cc5ccccc54)CC3)s2)cc1 |  |  | 4.2 |  | Metabolite_Detected | 0.6 nM |  | < 0.01 | 7.4 | Active | inactive |  |  | 0.93 nM | 5.3 nM |  | 4.8 nM
